According to ChEMBL document CHEMBL1124511, “N-(cyclohexylcarbonyl)-D-phenylalanines and related compounds. A new class of oral hypoglycemic agents. 2” (1989):

What follows are molecules tested on Mus musculus (assay: Percent decrease in blood glucose level, after peroral administration of 100 mg/kg of compound in mice; Inactive). Conditions: route oral.
Type: functional

| SMILES | Hypoglycemic activity [%] |
| --- | --- |
| CC(C)[C@H]1CC[C@@H](C(=O)N[C@H](Cc2ccccc2)C(=O)O)CC1 | <20 |
| O=C(N[C@H](Cc1ccccc1)C(=O)O)C1CCCCCC1 | <20 |
| CC(C)[C@H]1CC[C@H](C(=O)NCCc2ccccc2)CC1 | <20 |
| O=C(O)[C@@H](Cc1ccccc1)NC(=O)[C@H]1CC[C@H](c2ccccc2)CC1 | <20 |
| CCCCC[C@H]1CC[C@H](C(=O)N[C@H](Cc2ccccc2)C(=O)O)CC1 | <20 |
| CC(C)[C@H]1CC[C@H](C(=O)N[C@@H](Cc2ccccc2)C(N)=O)CC1 | <20 |
| O=C(N[C@H](Cc1ccccc1)C(=O)O)C1CC2CCC1C2 (stereo partly drawn) | <20 |
| O=C(N[C@H](Cc1ccccc1)C(=O)O)C1CCc2ccccc2C1 (stereo partly drawn) | <20 |

Species: Mus musculus
Test: Hypoglycemic activity causing more than a 20% blood glucose decrease in fasting mice
Type: functional
Conditions: not given
Outline: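 Male ICR-CD1 mice, 5 weeks old, 18 h fasted, groups of five. Oral dosing as a suspension in 0.5% (carboxymethyl)cellulose–0.14 M NaCl, 1 mL/kg; vehicle control run in parallel. Carotid blood taken at 1 h; glucose by glucose-oxidase-peroxidase. Student's t test (p < 0.05). Value is the lowest dose giving >20% glucose decrease.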

| SMILES | Minimum effective hypoglycemic dose [mg/kg] |
| --- | --- |
| CC(C)[C@H]1CC[C@H](C(=O)N[C@@H](Cc2ccccc2)C(=O)OCc2ccccc2)CC1 | 25 |
| CC[C@H]1CC[C@H](C(=O)N[C@H](Cc2ccccc2)C(=O)O)CC1 | 25 |
| C[C@H]1CC[C@H](C(=O)N[C@H](Cc2ccccc2)C(=O)O)CC1 | 25 |
| CC(C)(C)[C@H]1CC[C@H](C(=O)N[C@H](Cc2ccccc2)C(=O)O)CC1 | 6.3 |
| CCC[C@H]1CC[C@H](C(=O)N[C@H](Cc2ccccc2)C(=O)O)CC1 | 25 |
| CCCC[C@H]1CC[C@H](C(=O)N[C@H](Cc2ccccc2)C(=O)O)CC1 | 25 |
| C=C(C)[C@@H]1CC=C(C(=O)N[C@H](Cc2ccccc2)C(=O)O)CC1 | 25 |
| O=C(N[C@H](Cc1ccccc1)C(=O)O)C1CCCCC1 | 100 |
| O=C(N[C@H](Cc1ccccc1)C(=O)O)C1CCCC1 | 50 |
| CC(C)c1ccc(C(=O)N[C@H](Cc2ccccc2)C(=O)O)cc1 | 25 |
| COC(=O)[C@H](Cc1ccccc1)NC(=O)[C@H]1CC[C@H](C(C)C)CC1 | 3.1 |
| CC(C)N(C(=O)[C@H](Cc1ccccc1)NC(=O)[C@H]1CC[C@H](C(C)C)CC1)C(C)C | 100 |
| CC(C)[C@H]1CC[C@H](C(=O)N[C@@H](Cc2ccccc2)C(=O)O)CC1 [(S)-NATEGLINIDE] | 100 |
| CC(C)[C@H]1CC[C@H](C(=O)N[C@H](Cc2ccccc2)C(=O)O)CC1 [NATEGLINIDE] | 1.6 |
| CCCCNC(=O)NS(=O)(=O)c1ccc(C)cc1 [TOLBUTAMIDE] | 25 |
